Columns and labels:
[1] = system: T47D; assay: Cytotoxicity against human T47D cells assessed as growth inhibition at 0.17 mM after 24 hrs by spectrophotometer using BrdU labeling; type: functional; conditions: read-out: GI
In short: (§1)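 Human breast carcinoma T47D cells were plated at 10⁴ cells per mL on microtiter plates. Each compound was added at three doses, given as mM equivalents of three mass concentrations. Plates were incubated for 24, 48 or 72 h. The read-out was percent growth inhibition (GI).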

[2] = system: A549; assay: Cytotoxicity against human A549 cells assessed as growth inhibition at 0.03 mM after 72 hrs by spectrophotometer using BrdU labeling; type: functional; conditions: A549, 72 h, read-out: GI
[3] = system: T47D; assay: Cytotoxicity against human T47D cells assessed as growth inhibition at 0.35 mM after 24 hrs by spectrophotometer using BrdU labeling; type: functional; conditions: read-out: GI; in short: as §1
[4] = system: T47D; assay: Cytotoxicity against human T47D cells assessed as growth inhibition at 0.03 mM after 72 hrs by spectrophotometer using BrdU labeling; type: functional; conditions: read-out: GI
[5] = Cytotoxicity against human HSF cells assessed as growth inhibition at 0.17 mM after 48 hrs by spectrophotometer using BrdU labeling; type: cell-based; conditions: read-out: GI
[6] = system: A549; assay: Cytotoxicity against human A549 cells assessed as growth inhibition at 0.03 mM after 24 hrs by spectrophotometer using BrdU labeling; type: functional; conditions: A549, 24 h, read-out: GI
[7] = Cytotoxicity against human HSF cells assessed as growth inhibition at 0.35 mM after 72 hrs by spectrophotometer using BrdU labeling; type: cell-based; conditions: read-out: GI
[8] = system: T47D; assay: Cytotoxicity against human T47D cells assessed as growth inhibition at 0.35 mM after 72 hrs by spectrophotometer using BrdU labeling; type: functional; conditions: read-out: GI; in short: as §1
[9] = system: A549; assay: Cytotoxicity against human A549 cells assessed as growth inhibition at 0.17 mM after 72 hrs by spectrophotometer using BrdU labeling; type: functional; conditions: A549, 72 h, read-out: GI
[10] = system: A549; assay: Cytotoxicity against human A549 cells assessed as growth inhibition at 0.35 mM after 48 hrs by spectrophotometer using BrdU labeling; type: functional; conditions: A549, 48 h, read-out: GI
[11] = system: A549; assay: Cytotoxicity against human A549 cells assessed as growth inhibition at 0.17 mM after 48 hrs by spectrophotometer using BrdU labeling; type: functional; conditions: A549, 48 h, read-out: GI
[12] = system: T47D; assay: Cytotoxicity against human T47D cells assessed as growth inhibition at 0.03 mM after 48 hrs by spectrophotometer using BrdU labeling; type: functional; conditions: read-out: GI
[13] = Cytotoxicity against human HSF cells assessed as growth inhibition at 0.35 mM after 24 hrs by spectrophotometer using BrdU labeling; type: cell-based; conditions: read-out: GI
[14] = Cytotoxicity against human HSF cells assessed as growth inhibition at 0.17 mM after 24 hrs by spectrophotometer using BrdU labeling; type: cell-based; conditions: read-out: GI
[15] = Cytotoxicity against human HSF cells assessed as growth inhibition at 0.03 mM after 24 hrs by spectrophotometer using BrdU labeling; type: cell-based; conditions: read-out: GI
[16] = system: A549; assay: Cytotoxicity against human A549 cells assessed as growth inhibition at 0.03 mM after 48 hrs by spectrophotometer using BrdU labeling; type: functional; conditions: A549, 48 h, read-out: GI
[17] = system: T47D; assay: Cytotoxicity against human T47D cells assessed as growth inhibition at 0.35 mM after 48 hrs by spectrophotometer using BrdU labeling; type: functional; conditions: read-out: GI; in short: as §1
[18] = system: T47D; assay: Cytotoxicity against human T47D cells assessed as growth inhibition at 0.17 mM after 72 hrs by spectrophotometer using BrdU labeling; type: functional; conditions: read-out: GI; in short: as §1
[19] = system: A549; assay: Cytotoxicity against human A549 cells assessed as growth inhibition at 0.35 mM after 72 hrs by spectrophotometer using BrdU labeling; type: functional; conditions: A549, 72 h, read-out: GI
[20] = system: A549; assay: Cytotoxicity against human A549 cells assessed as growth inhibition at 0.17 mM after 24 hrs by spectrophotometer using BrdU labeling; type: functional; conditions: A549, 24 h, read-out: GI
[21] = system: T47D; assay: Cytotoxicity against human T47D cells assessed as growth inhibition at 0.17 mM after 48 hrs by spectrophotometer using BrdU labeling; type: functional; conditions: read-out: GI; in short: as §1
[22] = Cytotoxicity against human HSF cells assessed as growth inhibition at 0.03 mM after 48 hrs by spectrophotometer using BrdU labeling; type: cell-based; conditions: read-out: GI
[23] = Cytotoxicity against human HSF cells assessed as growth inhibition at 0.17 mM after 72 hrs by spectrophotometer using BrdU labeling; type: cell-based; conditions: read-out: GI
[24] = system: A549; assay: Cytotoxicity against human A549 cells assessed as growth inhibition at 0.35 mM after 24 hrs by spectrophotometer using BrdU labeling; type: functional; conditions: A549, 24 h, read-out: GI
[25] = Cytotoxicity against human HSF cells assessed as growth inhibition at 0.03 mM after 72 hrs by spectrophotometer using BrdU labeling; type: cell-based; conditions: read-out: GI
[26] = Cytotoxicity against human HSF cells assessed as growth inhibition at 0.35 mM after 48 hrs by spectrophotometer using BrdU labeling; type: cell-based; conditions: read-out: GI
[27] = system: T47D; assay: Cytotoxicity against human T47D cells assessed as growth inhibition at 0.03 mM after 24 hrs by spectrophotometer using BrdU labeling; type: functional; conditions: read-out: GI

CCSc1n[nH]c(/C=C\C(=O)Nc2cccc(C)c2)n1
50%: inhibition at 48 h, 170 µM [5] | inhibition at 72 h, 350 µM [7] | inhibition of growth at 350 µM [10] | inhibition of growth at 170 µM [11] | inhibition at 24 h, 170 µM [14] | inhibition of growth at 350 µM [19] | inhibition of growth at 170 µM [20] | inhibition at 72 h, 170 µM [23] | inhibition of growth at 350 µM [24] | inhibition at 48 h, 350 µM [26]
0%: inhibition of growth at 30 µM [2] | inhibition of growth at 350 µM [3] | inhibition at 24 h, 30 µM [15] | inhibition of growth at 350 µM [17] | inhibition at 48 h, 30 µM [22] | inhibition at 72 h, 30 µM [25] | inhibition of growth at 30 µM [27]
20%: inhibition of growth at 30 µM [6]
25%: inhibition of growth at 350 µM [8] | inhibition of growth at 170 µM [9] | inhibition of growth at 170 µM [18]
5%: inhibition of growth at 170 µM [1] | inhibition of growth at 30 µM [4] | inhibition of growth at 30 µM [12] | inhibition at 24 h, 350 µM [13] | inhibition of growth at 30 µM [16] | inhibition of growth at 170 µM [21]

From ChEMBL document CHEMBL1153775, “Synthesis, structure elucidation and antitumour activity of N-substituted amides of 3-(3-ethylthio-1,2,4-triazol-5-yl)propenoic acid” (Eur J Med Chem, 2009)
